Active and inactive are the calls of the source. The calls are words filed in the database; no cut-off is given here.
Experiments:
[1] = tested on: Staphylococcus aureus; test: Antibacterial activity against methicillin-resistant Staphylococcus aureus ATCC 43300 after 16 hrs by broth microdilution assay; assay type: functional; conditions: for MIC: ATCC 43300, 16 h
[2] = tested on: Staphylococcus aureus; test: Inhibition of biofilm formation in methicillin-resistant Staphylococcus aureus ATCC 43300 after 24 hrs by crystal violet staining based method; assay type: functional, organism-based; conditions: for IC50: ATCC 43300, 24 h
Summary of the method: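 Read-out is the IC50, taken as the compound concentration that inhibits 50% of MRSA 43300 biofilm formation.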

[3] = tested on: Escherichia coli; test: Antibacterial activity against Escherichia coli ATCC 25922 expressing mcr1 gene after 16 hrs by broth microdilution assay; assay type: organism-based; conditions: in vitro
[4] = tested on: Escherichia coli; test: Antibacterial activity against Escherichia coli ATCC 25922 after 16 hrs by broth microdilution assay; assay type: organism-based
[5] = tested on: Acinetobacter baumannii; test: Antibacterial activity against Acinetobacter baumannii ATCC 17978 expressing mcr1 gene after 16 hrs by broth microdilution assay; assay type: organism-based; conditions: in vitro
[6] = tested on: Acinetobacter baumannii; test: Antibacterial activity against Acinetobacter baumannii ATCC 17978 after 16 hrs by broth microdilution assay; assay type: organism-based
[7] = tested on: Acinetobacter baumannii; test: Antibacterial activity against Acinetobacter baumannii isolate 3941 after 16 hrs by broth microdilution assay; assay type: organism-based
[8] = tested on: Acinetobacter baumannii; test: Antibacterial activity against Acinetobacter baumannii isolate 4106 after 16 hrs by broth microdilution assay; assay type: organism-based
[9] = tested on: Acinetobacter baumannii; test: Antibacterial activity against Acinetobacter baumannii ATCC 19606 after 16 hrs by broth microdilution assay; assay type: organism-based, ATCC 19606 = CIP 70.34 = JCM 6841
[10] = tested on: Acinetobacter baumannii; test: Antibacterial activity against Acinetobacter baumannii isolate 5075 after 16 hrs by broth microdilution assay; assay type: organism-based
[11] = tested on: Klebsiella pneumoniae; test: Antibacterial activity against Klebsiella pneumoniae ATCC 2146 expressing NDM1 gene after 16 hrs by broth microdilution assay; assay type: organism-based
[12] = tested on: Acinetobacter baumannii; test: Potentiation of colistin-induced antimicrobial activity against Acinetobacter baumannii isolate 4106 after 16 hrs in presence of 0.01% triton X-100 by broth microdilution assay; assay type: functional, organism-based
[13] = tested on: Klebsiella pneumoniae; test: Potentiation of colistin-induced antimicrobial activity against Klebsiella pneumoniae isolate B9 after 16 hrs in presence of 0.01% triton X-100 by broth microdilution assay; assay type: functional, organism-based
[14] = tested on: Klebsiella pneumoniae; test: Antibacterial activity against Klebsiella pneumoniae isolate C3 after 16 hrs by broth microdilution assay
[15] = tested on: Klebsiella pneumoniae; test: Antibacterial activity against Klebsiella pneumoniae isolate B9 after 16 hrs by broth microdilution assay; conditions: in vivo

| Compound | Activity [1] | IC50 [2] | MIC [3] | MIC [4] | MIC [5] | MIC [6] | MIC [7] | MIC [8] | MIC [9] | MIC [10] | MIC [11] | Activity [12] | Activity [13] | MIC [14] | MIC [15] | MIC [1] | Activity [2] |
| --- | --- | --- | --- | --- | --- | --- | --- | --- | --- | --- | --- | --- | --- | --- | --- | --- | --- |
| Cc1ccc2[nH]cc(-c3ccnc(N)n3)c2c1.Cl | inactive | > 100 µM | > 200 µM | > 200 µM | > 200 µM | > 200 µM | > 200 µM | > 200 µM | > 200 µM | > 200 µM | > 200 µM | inactive | inactive | > 200 µM | > 200 µM | – | – |
| Cl.Nc1nccc(-c2c[nH]c3cc(F)ccc23)n1 | – | > 100 µM | > 200 µM | > 200 µM | > 200 µM | > 200 µM | > 200 µM | > 200 µM | > 200 µM | > 200 µM | > 200 µM | – | – | > 200 µM | > 200 µM | – | – |
| CCCCCn1cc(-c2ccnc(N)n2)c2cc(Br)ccc21.Cl | – | > 100 µM | > 200 µM | > 200 µM | > 200 µM | > 200 µM | > 200 µM | > 200 µM | > 200 µM | > 200 µM | > 200 µM | – | – | > 200 µM | > 200 µM | – | – |
| Cl.Nc1nccc(-c2c[nH]c3cc(I)ccc23)n1 | – | 42.5 µM | > 200 µM | > 200 µM | > 200 µM | > 200 µM | > 200 µM | > 200 µM | > 200 µM | > 200 µM | > 200 µM | – | – | > 200 µM | > 200 µM | > 200 µM | – |
| Nc1nccc(-c2c[nH]c3c(Br)cccc23)n1 | – | 99.8 µM | – | – | – | – | – | – | – | – | – | – | – | – | – | – | – |
| Cc1ccc(S(=O)(=O)n2cc(C(=O)/C=C/N(C)C)c3ccc(F)cc32)cc1 | – | – | – | – | – | – | – | – | – | – | – | – | – | – | – | – | Active |
| Cl.Cn1cc(-c2ccnc(N)n2)c2ccc(Br)cc21 | – | 59.6 µM | > 200 µM | > 200 µM | > 200 µM | > 200 µM | > 200 µM | > 200 µM | > 200 µM | > 200 µM | > 200 µM | – | – | > 200 µM | > 200 µM | 200 µM | – |
| CCNc1nccc(-c2cn(C)c3cc(Br)ccc23)n1.Cl | – | – | > 200 µM | > 200 µM | > 200 µM | > 200 µM | > 200 µM | > 200 µM | > 200 µM | > 200 µM | > 200 µM | – | – | > 200 µM | > 200 µM | – | inactive |
| CCCn1cc(-c2ccnc(N)n2)c2ccc(I)cc21.Cl | – | – | > 200 µM | > 200 µM | > 200 µM | > 200 µM | > 200 µM | > 200 µM | > 200 µM | > 200 µM | > 200 µM | – | – | > 200 µM | > 200 µM | – | inactive |
| Cl.Nc1nccc(-c2c[nH]c3ccc(Cl)cc23)n1 | – | – | > 200 µM | > 200 µM | > 200 µM | > 200 µM | > 200 µM | > 200 µM | > 200 µM | > 200 µM | > 200 µM | – | – | > 200 µM | > 200 µM | – | inactive |
| Cl.Cn1cc(-c2ccnc(N)n2)c2cc(Br)ccc21 | – | > 100 µM | > 200 µM | > 200 µM | > 200 µM | > 200 µM | > 200 µM | > 200 µM | > 200 µM | > 200 µM | > 200 µM | – | – | > 200 µM | > 200 µM | – | – |

— ChEMBL document CHEMBL4196121, “Meridianin D Analogues Display Antibiofilm Activity against MRSA and Increase Colistin Efficacy in Gram-Negative Bacteria” (ACS Med Chem Lett, 2018)
